Results reported in ChEMBL document CHEMBL2203159, “Synthesis and structure-activity relationships of fibrate-based analogues inside PPARs” (Bioorg Med Chem Lett, 2012).

Key:
[1] = target: T1, Peroxisome proliferator-activated receptor alpha (Homo sapiens) (UniProt Q07869); experiment: Transactivation of human GAL4-fused PPARalpha ligand binding domain transfected in HEK293 cells at 150 uM after 18 hrs by dual luciferase reporter gene assay relative to clofibric acid; format: cell-based
T1 sequence (whole entry): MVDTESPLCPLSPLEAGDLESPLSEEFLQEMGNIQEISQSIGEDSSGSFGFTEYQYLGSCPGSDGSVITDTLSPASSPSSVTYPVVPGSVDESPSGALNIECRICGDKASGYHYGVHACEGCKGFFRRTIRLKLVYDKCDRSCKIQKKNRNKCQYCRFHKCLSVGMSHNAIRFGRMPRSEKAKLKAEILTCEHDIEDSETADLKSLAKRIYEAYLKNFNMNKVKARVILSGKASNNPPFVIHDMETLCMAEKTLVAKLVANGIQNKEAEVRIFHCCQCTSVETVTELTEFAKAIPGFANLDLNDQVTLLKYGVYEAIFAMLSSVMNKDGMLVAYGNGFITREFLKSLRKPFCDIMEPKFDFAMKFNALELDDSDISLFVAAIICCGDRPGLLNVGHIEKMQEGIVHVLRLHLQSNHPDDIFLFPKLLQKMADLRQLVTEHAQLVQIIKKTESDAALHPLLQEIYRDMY
How it was run: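 This is a GAL4–PPAR transactivation assay in HEK293 cells with a GAL4-responsive luciferase reporter, run in at least two separate experiments. Efficacy is the percentage of the maximum fold induction obtained with the reference agonist clofibric acid. Results are given ± SEM.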

[2] = target: T2, Peroxisome proliferator-activated receptor alpha (Homo sapiens, UniProt Q07869); experiment: Transactivation of human GAL4-fused PPARalpha ligand binding domain transfected in HEK293 cells after 18 hrs by dual luciferase reporter gene assay; format: cell-based
T2 sequence (Q07869 whole entry): T1 sequence (whole entry)
How it was run: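 HEK293 cells carried a GAL4–PPAR chimera and a GAL4-responsive luciferase reporter in a transactivation assay. Compounds were tested at 1 to 150 µM in at least two separate experiments, and results are given ± SEM.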

[3] = target: T3, Peroxisome proliferator-activated receptor gamma (Homo sapiens, UniProt P37231); experiment: Transactivation of human GAL4-fused PPARgamma ligand binding domain transfected in HEK293 cells after 18 hrs by dual luciferase reporter gene assay; format: cell-based
T3 sequence (P37231 whole entry): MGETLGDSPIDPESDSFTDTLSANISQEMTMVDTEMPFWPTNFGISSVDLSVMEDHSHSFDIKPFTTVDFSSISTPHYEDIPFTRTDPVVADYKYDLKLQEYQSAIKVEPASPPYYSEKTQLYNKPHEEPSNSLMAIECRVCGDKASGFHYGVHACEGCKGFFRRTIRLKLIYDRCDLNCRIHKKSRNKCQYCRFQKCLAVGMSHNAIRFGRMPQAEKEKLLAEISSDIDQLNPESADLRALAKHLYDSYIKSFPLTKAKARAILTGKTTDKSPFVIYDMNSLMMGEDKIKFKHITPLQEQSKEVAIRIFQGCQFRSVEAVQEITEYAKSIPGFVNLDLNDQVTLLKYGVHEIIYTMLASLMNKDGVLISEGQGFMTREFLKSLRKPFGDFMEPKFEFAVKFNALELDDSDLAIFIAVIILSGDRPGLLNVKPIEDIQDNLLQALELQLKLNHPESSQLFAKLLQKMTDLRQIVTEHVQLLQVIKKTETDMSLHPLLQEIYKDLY

[4] = target: T1, Peroxisome proliferator-activated receptor alpha (Homo sapiens); experiment: Transactivation of PPARalpha in human HepG2 cells assessed as increase in CPT1A mRNA expression after 48 hrs by RT-qPCR analysis

Row | SMILES | %max [1] [%] | EC50 ([2]; read-out: EC50) [µM] | EC50 ([3]; read-out: EC50) [µM] | EC50 ([3]; hek293) | EC50 ([2]; hek293) | Activity [4]
1 | CC(C)(Oc1ccc(CO)cc1)C(=O)O | 119 | 34.5 | 30 |  |  | 
2 | CC(C)(Oc1ccc(Cl)cc1)C(=O)O [CLOFIBRIC ACID] |  |  |  | Not Active |  | 
3 | CC(C)(Oc1ccc(CCCOc2ccc(/C=C/c3ccccc3)cc2)cc1)C(=O)O | 125 | 9.9 | 0.8 |  |  | 
4 | CC(C)(Oc1ccc(CCOc2nc3ccccc3s2)cc1)C(=O)O | 169 | 18.3 | 39.3 |  |  | 
5 | CC(C)(Oc1ccc(CCOc2ccc(C(=O)/C=C/c3ccccc3)cc2)cc1)C(=O)O | 118 | 64 | 5.9 |  |  | 
6 | CC(C)(Oc1ccc(COc2ccc(C(=O)c3ccccc3)cc2)cc1)C(=O)O |  |  | 5.4 |  | Not Active | 
7 | CC(C)(Oc1ccc(CCCOc2ccc(/N=N/c3ccccc3)cc2)cc1)C(=O)O | 81 | 42.8 | 10 |  |  | 
8 | CC(C)(Oc1ccc(COc2ccc(C(=O)/C=C/c3ccccc3)cc2)cc1)C(=O)O |  |  |  | Not Active | Not Active | 
9 | CC(C)(Oc1ccc(CCOc2ccc(/C=C/c3ccccc3)cc2)cc1)C(=O)O | 81 | 11.6 | 12.6 |  |  | 
10 | CC(C)(Oc1ccc(COc2ccc(Oc3ccccc3)cc2)cc1)C(=O)O |  |  | 0.8 |  | Not Active | 
11 | CC(C)(Oc1ccc(CCCO)cc1)C(=O)O | 181 | 30.6 |  | Not Active |  | 
12 | CC(C)(Oc1ccc(COc2ccc(/C=C/c3ccccc3)cc2)cc1)C(=O)O | 156 | 40.5 | 6 |  |  | 
13 | CCc1ccc(CCOc2ccc(CC3SC(=O)NC3=O)cc2)nc1 (configuration not stated) [PIOGLITAZONE] |  |  |  |  | Not Active | 
14 | CC(C)(Oc1ccc(CCO)cc1)C(=O)O | 94 | 75.1 |  | Not Active |  | 
15 | CC(C)(Oc1ccc(COc2ccc(/N=N/c3ccccc3)cc2)cc1)C(=O)O | 350 | 5.6 |  |  |  | 
16 | CC(C)(Oc1ccc(CCCOc2ccc(C(=O)c3ccccc3)cc2)cc1)C(=O)O |  |  | 5.8 |  | Not Active | 
17 | CC(C)(Oc1ccc(CCCOc2ccc(C(=O)/C=C/c3ccccc3)cc2)cc1)C(=O)O |  |  | 0.8 |  | Not Active | 
18 | CC(C)(Oc1ccc(CCCOc2nc3ccccc3s2)cc1)C(=O)O | 100 | 45.8 | 7.9 |  |  | 
19 | CC(C)(Oc1ccc(COc2nc3ccccc3s2)cc1)C(=O)O | 125 | 44.6 | 32 |  |  | 
20 | CC(C)(Oc1ccc(CCOc2ccc(Oc3ccccc3)cc2)cc1)C(=O)O |  |  | 6.9 |  | Not Active | 
21 | CC(C)(Oc1ccc(CCCOc2ccc(Oc3ccccc3)cc2)cc1)C(=O)O |  |  | 75.2 |  | Not Active | 
22 | CC(C)(Oc1ccc(CCOc2ccc(/N=N/c3ccccc3)cc2)cc1)C(=O)O | 158 | 0.6 | 1.4 |  |  | Dose-dependent effect
23 | CC(C)(Oc1ccc(CCOc2ccc(C(=O)c3ccccc3)cc2)cc1)C(=O)O |  |  | 54.6 |  | Not Active | 
